Shown are actives, neighbours in structure and some others; about 2.2% of the full set was active somewhere.
CendR NRP1 mod – modulators of CendR peptide binding to NRP-1, primary screen, biochemical, fluorescence polarization, uHTS | 360,000 tested, 0.85% active | FAM-RPARPAR peptide binding to NRP-1 | inhibition, % at 25 µM;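 active = inhibition or corrected inhibition above about 18%, plus a signal ratio from 0.5 to 1.5, limit read from the data, passing the limit was not always enough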
ASAP1 inh – inhibitors of human ASAP1 ArfGAP activity, primary screen, biochemical, fluorescence polarization | inhibition, % at 16.5 µM | 360,000 tested, 0.19% active | AID 624377, 2012 | Arf-GAP with SH3 domain, ANK repeat and PH domain-containing protein 1 (Homo sapiens), … | ASAP1-stimulated ARF1 GTP hydrolysis, GDP FP detection; in the data active = inhibition above about 25%;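 also: 0% = vehicle with enzyme and substrate and 100% = no enzyme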
ARFGAP1 inh – inhibitors of rat ARFGAP1 GAP activity, primary screen, biochemical, fluorescence polarization, GDP tracer | ADP-ribosylation factor GTPase-activating protein 1 (Rattus norvegicus), Q62848 | Arfgap1-stimulated ARF1 GTP hydrolysis, GDP FP detection | inhibition, % at 16.5 µM | 360,000 tested, 0.26% active | AID 651572, 2012;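 active = inhibition above a per-plate limit, mean inhibition of low control wells plus 3 SD, cut at about 25% in these data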;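 also: 0% = DMSO wells with enzyme and 100% = wells lacking Arfgap1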
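Repeats: one replicate per compound; assay system: rat Arfgap1 catalytic domain, aa 1-136; times: enzyme reaction 120 min at 25 °C after 20 min preincubation; detection: FP of antibody-bound GDP Alexa 633 tracer, ex 620/em 688 nm; benchmarks: high control wells lacking Arfgap1, low control full reaction with DMSO; reagent: human ARF1(Δ1-17)-GTP substrate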
V-ATPase pH – regulators of yeast V-ATPase proton pumping, primary screen, pHLuorin cytosolic pH fluorescence | response, % at 10 µM | S. cerevisiae | 350,000 tested, 0.37% active; in the data active = response mostly above about 7.3%, no sharp cut-off; inactive = mostly below about 5.4%; also: actives read high
Exocytosis inh – LAMP-1 surface exposure blockers, TALL-104 cells – cell-based, flow cytometry, MLPCN library, primary screen | 360,000 tested, 0.66% active | TALL-104 LAMP-1 surface exposure; cells stimulated with thapsigargin and PMA | inhibition, % at 10 µM | AID 651702, 2012;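 active = inhibition above about 55%, limit read from the data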
* hit, by the source's call; / = no result shown.

SMILES	CendR NRP1 mod	ASAP1 inh	ARFGAP1 inh	V-ATPase pH	Exocytosis inh
CC1CCCN(C(=O)CN2C(=O)C(C)Oc3ccccc32)C1 (configuration not stated)	5.5	-7.7	7.1	-0.7	-11.8
Nc1cccc2nsnc12	-9.6	-8.8	-4.9	0.2	32.8
N#Cc1ccc(CN(c2ccncc2)S(=O)(=O)c2ccccc2)cc1	-1.6	3.1	5.0	1.0	-3.9
NC1=C(Cl)C(=O)c2ccccc2C1=O	26.9*	8.4	10.3	-0.9	6.9
CCCc1c(-c2cccc(F)c2)ncn1CCc1ccccc1OC	7.5	-7.9	-12.1	/	7.7
COc1ccc(Cn2c(C3CC3)nc3ccc(NC(=O)c4cccnc4)cc3c2=O)cc1	32.5*	/	/	0.6	35.5
CSc1ccc(NC(=O)C2(C)CCN2C(=O)c2ccccc2CCc2ccccc2)cc1 (configuration not stated)	41.5*	2.5	-6.1	/	-0.3
Cc1ccc(C2NC(=O)c3n[nH]c(C(C)C)c32)cc1 (configuration not stated)	/	8.0	6.0	/	/
O=C(NC(=S)Nc1cccc(O)c1)C1CCCCC1	3.1	5.3	-10.8	-1.6	62.0*
O=C(Nc1ccc2c(c1)OCCO2)C1C(=O)Nc2ccccc2C(=O)N1C1CCCCC1 (configuration not stated)	21.0*	-6.1	0.9	/	-9.6
Cc1cc(NC(=O)Cc2c(C)[nH]c3ccccc23)ccc1Oc1cccnc1	/	-13.1	-12.7	/	/
CCS(=O)(=O)c1ccc(C=NNc2nc3ccccc3o2)cc1	18.3*	1.1	9.4	1.0	8.2
O=C(OCc1cnc(Cl)s1)c1ccccc1Cl	12.6	-15.6	4.7	0.1	-1.4
O=C(Nc1nnc(SCC(=O)N2CCCc3ccccc32)s1)c1cccc2ccccc12	-5.4	-0.6	2.8	1.3	-10.4
O=c1ccsn1Cc1ccccc1	28.4*	1.8	-2.8	0.4	94.6*
COc1ccc2c(c1OC)C(=O)OC2Nc1nc(-c2cc3ccccc3oc2=O)cs1 (configuration not stated)	-31.8	-7.3	2.8	3.5	79.1*
O=C(COC(=O)c1ccccc1SCC(=O)N1CCCC1)Nc1ccccc1C(F)(F)F	32.5*	-14.1	9.4	-0.3	9.7
C=CCn1c(SCC(=O)O)nc2sc(CC)cc2c1=O	26.4*	-10.1	-12.4	-1.8	1.0
COc1cc(S(=O)(=O)N2CCOCC2)cc(C(=O)OCC(=O)NC2CCCCC2)c1OC	-6.9	-0.3	-3.8	3.0	-4.0
CC1(OC(=O)C2CCCC2)C(=O)C=C2C=C(c3ccsc3)N(C3CC3)C=C2C1=O (configuration not stated)	-18.2	-2.4	-11.6	-2.9	-4.4
CS(=O)(=O)N1CCC(C(=O)NCCC2=CCCCC2)CC1	-3.6	-6.3	-1.1	0.0	5.3
Cc1cccc(S(=O)(=O)NC(=O)C2(C)CCN2C(=O)CCc2ccccc2)c1 (configuration not stated)	27.1*	12.2	0.5	/	6.5
Nc1nc(NCCc2ccccc2)nc(NCc2ccccc2)c1[N+](=O)[O-]	-2.4	3.5	-0.7	3.9	29.9
CCCCCn1c(N2CCN(c3cccc(Cl)c3)CC2)nc2c1c(=O)[nH]c(=O)n2C	28.1*	-4.8	0.2	1.3	6.3
COC(=O)c1c(NS(=O)(=O)Cc2ccccc2)sc2c1CCCC2	-1.3	-8.2	3.5	2.0	0.7
COc1ccc(C(CNc2ccc(S(=O)(=O)N3CCCC3)cc2[N+](=O)[O-])N2CCCC2)cc1 (configuration not stated)	25.6*	-7.5	2.6	-1.3	1.5
